From ChEMBL document CHEMBL3745671, “Discovery of N-[5-(6-Chloro-3-cyano-1-methyl-1H-indol-2-yl)-pyridin-3-ylmethyl]-ethanesulfonamide, a Cortisol-Sparing CYP11B2 Inhibitor that Lowers Aldosterone in Human Subjects” (J Med Chem, 2015)
Active and inactive are the calls of the source. The calls are words filed in the database; no cut-off is given here.

What was measured:
[1] = Cmax in healthy human at 200 mg/kg, po bid; assay type: ADME, organism-based; parameters: dose 200 mg/kg, route oral; details: in vivo
How it was run: (§1)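 Double-blind, randomized, placebo-controlled study in healthy male and female volunteers aged 18-63 on a restricted sodium/potassium diet. Oral bid doses of 30, 60, 100 or 200 mg, drug:placebo 5:2. N per dose 10–17. AUCtau, Cmax and median Tmax reported; dose-normalized values are AUCtau/dose and Cmax/dose.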

[2] = Tmax in healthy human at 200 mg/kg, po bid; assay type: ADME, organism-based; details: in vivo; how it was run: as §1
Cynomolgus monkey [3] = assay: Decrease in ACTH-stimulated plasma aldosterone level in po dosed chair-trained chronically cannulated cynomolgus monkey model compound administered followed by ACTH challenge for 3 hrs measured after 24 hrs by LC/MS/MS analysis; assay type: functional, organism-based; details: Macaca fascicularis
How it was run: (§2)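 Conscious chair-trained, chronically cannulated male cynomolgus monkeys; vascular access port via Huber needle. Baseline blood (heparin) before dosing; methylcellulose suspension po at 0.03, 0.1, 0.3 or 3 mg/kg (n=3/dose) or vehicle (n=6, same animals). ACTH(1–24) 3000 ng/kg iv 3 h post-dose; sampling 0.125–1 h post-ACTH, up to 8 h, and 23.5 and 24 h. Aldosterone and cortisol by RIA; drug by LC/MS/MS (LLOQ 0.26 nmol/L, lower values set to zero).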

[4] = Tmax in healthy human at 30 mg/kg, po bid; assay type: ADME, organism-based; details: in vivo; how it was run: as §1
[5] = Tmax in healthy human at 100 mg/kg, po bid; assay type: ADME, organism-based; details: in vivo; how it was run: as §1
Homo sapiens [6] = assay: Dose normalized AUCtau in healthy human at 30 mg/kg, po bid; assay type: ADME, organism-based; details: in vivo; how it was run: as §1
Homo sapiens [7] = assay: Dose normalized AUCtau in healthy human at 60 mg/kg, po bid; assay type: ADME, organism-based; details: in vivo; how it was run: as §1
Homo sapiens [8] = assay: Dose normalized Cmax in healthy human at 100 mg/kg, po bid; assay type: ADME, organism-based; details: in vivo; how it was run: as §1
Cynomolgus monkey [9] = assay: Decrease in ACTH-stimulated plasma aldosterone level in chair-trained chronically cannulated cynomolgus monkey model at 3 mg/kg, po compound administered followed by ACTH challenge for 3 hrs measured by radioimmunoassay; parameters: scale not given: the % may be the effect or the level left
Homo sapiens [10] = assay: Decrease in plasma aldosterone level in human at 200 mg/kg, po bid measured over 24 hrs; assay type: functional; details: in the assay text read “200 mg” for “200 mg/kg”
How it was run: (§3)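 Healthy male and female volunteers, 18-63 years, restricted sodium/potassium diet; double-blind randomized placebo-controlled, oral 30, 60, 100 or 200 mg bid (drug:placebo 5:2).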

Homo sapiens [11] = assay: Decrease in urinary aldosterone excretion in human at 200 mg/kg, po bid measured over 24 hrs; assay type: functional, Urine; details: in the assay text read “200 mg” for “200 mg/kg”; how it was run: as §3
[12] = Cmax in healthy human at 60 mg/kg, po bid; assay type: ADME, organism-based; parameters: dose 60 mg/kg, route oral; details: in vivo; how it was run: as §1
[13] = Equilibrium solubility of the compound in buffer at pH 6.8; assay type: physicochemical
How it was run: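 Equilibrium solubility measured in buffer at pH 6.8.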

Homo sapiens [14] = assay: Toxicity in human assessed as increase in urinary 11-deoxycortisol level at 30 to 200 mg/kg, po bid measured over 24 hrs; assay type: organism-based, Urine; details: in vivo, in the assay text read “30 to 200 mg” for “30 to 200 mg/kg”; how it was run: as §3
Homo sapiens [15] = assay: Dose normalized AUCtau in healthy human at 200 mg/kg, po bid; assay type: ADME, organism-based; details: in vivo; how it was run: as §1
[16] = Cmax in healthy human at 30 mg/kg, po bid; assay type: ADME, organism-based; parameters: dose 30 mg/kg, route oral; details: in vivo; how it was run: as §1
Plasma = assay: Drug uptake in plasma of chair-trained chronically cannulated cynomolgus monkey model at 0.03 to 3 mg/kg, po compound administered followed by ACTH challenge for 3 hrs measured at 24 hrs by LC/MS/MS analysis; assay type: ADME, organism-based, Macaca fascicularis; details: in vivo; how it was run: as §2
Homo sapiens [17] = assay: Dose normalized Cmax in healthy human at 60 mg/kg, po bid; assay type: ADME, organism-based; details: in vivo; how it was run: as §1
[18] = Cmax in healthy human at 100 mg/kg, po bid; assay type: ADME, organism-based; parameters: dose 100 mg/kg, route oral; details: in vivo; how it was run: as §1
[19] = Half life in human liver microsomes after 30 mins by LC/MS/MS analysis; assay type: ADME
CYP19 (aromatase) = biological target: T1, CYP19 (aromatase) (Homo sapiens, UniProt P11511); assay: Inhibition of human CYP19 at 10 uM preincubated for 10 mins with NADPH followed by protein addition measured after 90 mins by fluorometric analysis
T1 sequence (P11511 whole entry): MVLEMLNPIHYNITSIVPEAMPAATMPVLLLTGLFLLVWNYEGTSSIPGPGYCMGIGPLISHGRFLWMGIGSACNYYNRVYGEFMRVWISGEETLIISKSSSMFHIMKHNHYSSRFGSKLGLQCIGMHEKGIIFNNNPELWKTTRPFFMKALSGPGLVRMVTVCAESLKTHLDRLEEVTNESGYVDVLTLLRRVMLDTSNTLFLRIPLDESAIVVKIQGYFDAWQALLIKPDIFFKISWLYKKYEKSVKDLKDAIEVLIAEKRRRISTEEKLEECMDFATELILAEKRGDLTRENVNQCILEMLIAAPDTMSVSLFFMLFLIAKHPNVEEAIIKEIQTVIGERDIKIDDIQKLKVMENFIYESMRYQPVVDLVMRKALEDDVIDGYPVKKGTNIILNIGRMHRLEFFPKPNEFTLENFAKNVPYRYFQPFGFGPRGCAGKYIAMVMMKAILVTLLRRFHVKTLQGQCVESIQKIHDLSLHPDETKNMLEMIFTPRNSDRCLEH

Homo sapiens [20] = assay: Dose normalized Cmax in healthy human at 200 mg/kg, po bid; assay type: ADME, organism-based; details: in vivo; how it was run: as §1
Cynomolgus monkey [21] = assay: Decrease in plasma cortisol level in chair-trained chronically cannulated cynomolgus monkey model measured after 24 hrs […]; assay type: functional, organism-based; details: Macaca fascicularis; how it was run: as §2
[22] = Half life in rat liver microsomes after 30 mins by LC/MS/MS analysis; assay type: ADME
[23] = AUC (0 to 24 hrs) in continuous angiotensin 2 infusion Sprague-Dawley rat model at 3 mg/kg, po; assay type: ADME, organism-based; parameters: time < 24 hr, dose 3 mg/kg, route oral; details: in vivo
How it was run: (§4)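 Male Sprague Dawley rats, 200–300 g. IV: 0.3 mg/1 mL/kg (free base) slow injection via jugular vein, n=2. Oral gavage at 1 mg/5 mL/kg or 3 mg/5 mL/kg in solution, n=3. Jugular catheter blood at 5 min (iv only), 0.25–8 h into EDTA; plasma after protein precipitation with acetonitrile containing internal standard, HPLC-MS; noncompartmental parameters.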

[24] = Oral bioavailability in continuous angiotensin 2 infusion Sprague-Dawley rat model at 3 mg/kg; assay type: ADME, organism-based; details: in vivo; how it was run: as §4

CCS(=O)(=O)NCc1cncc(-c2c(C#N)c3ccc(Cl)cc3n2C)c1
Cmax [1]: 0.306 µg/mL
Tmax [2]: 4 h
Activity (Cynomolgus monkey [3]): Dose-dependent effect
EC50 (Cynomolgus monkey [3]): 8.5 nM
ED50 (Cynomolgus monkey [3]; po): 0.061 mg/kg
Tmax [4]: 4 h
Tmax [5]: 4 h
AUC/dose (Homo sapiens [6]): 25.6 ng·h/mL/mg
AUC/dose (Homo sapiens [7]): 17.1 ng·h/mL/mg
Cmax/dose (Homo sapiens [8]): 0.0017 µg/mL
Activity (Cynomolgus monkey [9]): 95%
%max (Homo sapiens [10]): 70%
%max (Homo sapiens [11]): 70%
Cmax [12]: 0.173 µg/mL
solubility thermodynamic [13]: < 5 µM
Activity (Homo sapiens [14]): Non-toxic
AUC/dose (Homo sapiens [15]): 10.9 ng·h/mL/mg
Cmax [16]: 0.117 µg/mL
Drug uptake (Plasma): Active
Cmax/dose (Homo sapiens [17]): 0.0028 µg/mL
Cmax [18]: 0.173 µg/mL
half-life [19]: 1.28 h
inhibition at 1.5 h, 10 µM (CYP19 (aromatase)): 82%
Cmax/dose (Homo sapiens [20]): 0.0015 µg/mL
Activity (Cynomolgus monkey [21]): inactive
half-life [22]: 0.467 h
AUC(0-t) at 24 h [23]: 5.79 µM·h
bioavailability [24]: 84%
